Source: ChEMBL document CHEMBL1142705, “Rational design, synthesis, and structure-activity relationships of aryltriazoles as novel corticotropin-releasing factor-1 receptor antagonists” (J Med Chem, 2005)

Key:
[1] = target: T1, Corticotropin-releasing factor receptor 1 (Homo sapiens, UniProt P34998); assay: Inhibition of [125I][Tyr0]-sauvagine binding to human Corticotropin releasing factor receptor 1 expressed in mouse fibroblast Ltk- cells; format: cell-based
T1 sequence (P34998 whole entry): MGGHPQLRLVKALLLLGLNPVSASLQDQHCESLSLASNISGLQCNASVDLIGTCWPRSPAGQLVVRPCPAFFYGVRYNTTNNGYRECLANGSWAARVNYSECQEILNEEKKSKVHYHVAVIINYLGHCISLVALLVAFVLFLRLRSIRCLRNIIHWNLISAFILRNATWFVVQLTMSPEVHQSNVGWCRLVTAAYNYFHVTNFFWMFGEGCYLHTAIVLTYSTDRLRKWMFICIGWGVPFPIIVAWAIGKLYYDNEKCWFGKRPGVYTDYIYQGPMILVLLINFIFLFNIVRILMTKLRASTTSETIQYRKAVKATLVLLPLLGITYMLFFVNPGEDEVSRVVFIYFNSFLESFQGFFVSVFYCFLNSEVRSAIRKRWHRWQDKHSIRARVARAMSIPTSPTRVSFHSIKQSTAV

[2] = target: T2, Corticotropin-releasing factor receptor 2 (Homo sapiens, UniProt Q13324); assay: Binding affinity for human Corticotropin releasing factor receptor 2
T2 sequence (Q13324 whole entry): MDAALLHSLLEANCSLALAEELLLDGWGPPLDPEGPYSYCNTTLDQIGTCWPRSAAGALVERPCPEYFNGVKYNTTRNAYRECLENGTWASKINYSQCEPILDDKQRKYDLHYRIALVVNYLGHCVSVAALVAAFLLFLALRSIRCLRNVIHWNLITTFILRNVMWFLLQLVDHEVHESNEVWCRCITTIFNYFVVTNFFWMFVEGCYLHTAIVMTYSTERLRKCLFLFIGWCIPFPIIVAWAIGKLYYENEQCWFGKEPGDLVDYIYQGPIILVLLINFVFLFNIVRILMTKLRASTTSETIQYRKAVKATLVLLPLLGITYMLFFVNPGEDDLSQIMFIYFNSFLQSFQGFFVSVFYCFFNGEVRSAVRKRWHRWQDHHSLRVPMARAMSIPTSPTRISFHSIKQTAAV

[3] = target: Corticotropin releasing factor receptor (Rattus norvegicus, UniProt P47866+P35353); assay: Inhibition of corticotropin releasing factor stimulated cAMP production in rat pituitary assay; format: functional, tissue-based, Pituitary gland
[4] = Ratio of compound concentration in brain to that of plasma of rats upon intravenous administration of 1 mg/kg; format: ADME, organism-based; design: dose 1 mg/kg, route intravenous; conditions: rat
Summary of the method: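 Male Sprague-Dawley rats, 3 per time point, received 1 mg/kg iv by tail vein at 2 mL/kg in filtered purified water. Terminal blood and brain were taken at set times for composite sampling. Plasma was acetonitrile-precipitated and half-brains were homogenized in 50:50 acetonitrile/water, then measured by LC-MS/MS (LLOQ 5 ng/mL plasma, 0.5 ng/g brain). Ratio = brain AUC / plasma AUC, noncompartmental.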

[5] = Peak plasma concentration upon oral administration of 2 mg/kg to rats; format: ADME, organism-based; design: dose 2 mg/kg, route oral; conditions: rat
Summary of the method: (§1)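 Male Sprague-Dawley rats were dosed at 1 mg/kg iv via the tail vein and at 2 mg/kg by oral gavage, n = 3 per time point. The dosing solution was in purified water at 2 mL/kg. Terminal plasma was sampled at set times (composite design), acetonitrile-precipitated and analysed by LC-MS/MS (LLOQ 5 ng/mL). Parameters came from noncompartmental analysis.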

[6] = Plasma half life in rats upon intravenous administration of 1 mg/kg; format: ADME, organism-based; design: dose 1 mg/kg, route intravenous; conditions: rat; summary of the method: as §1
[7] = Area under concentration time curve upon oral administration of 2 mg/kg to rats; format: ADME, organism-based; design: dose 2 mg/kg, route oral; conditions: rat, in vivo; summary of the method: as §1
[8] = Bioavailability upon 2 mg/kg oral administration to rats; format: ADME, organism-based; conditions: rat, in vivo; summary of the method: as §1
[9] = Time to attain peak plasma concentration upon oral administration of 2 mg/kg to rats; format: ADME, organism-based; design: dose 2 mg/kg, route oral; conditions: rat; summary of the method: as §1
[10] = Clearance of compound in rats upon intravenous administration of 1 mg/kg; format: ADME, organism-based; design: dose 1 mg/kg, route intravenous; conditions: rat, in vivo; summary of the method: as §1
[11] = Volume of distribution in rats upon intravenous administration of 1 mg/kg; format: ADME, organism-based; design: dose 1 mg/kg, route intravenous; conditions: rat, in vivo, read-out: V; summary of the method: as §1

Row | Ki [1] [µM] | SMILES | further results
1 | 0.028 | CCCN(c1nc(-c2ccc(Cl)cc2OC)n(C)n1)C(C1CC1)C1CC1 | 
2 | 0.0092 | CCCN(c1nc(-c2ccc(Cl)cc2Cl)n(C)n1)C(C1CC1)C1CC1 | Ki [2]: > 10 µM; IC50 [3]: 0.09 µM
3 | 0.061 | CCCC(c1ccccc1)N(CCC)c1nc(-c2ccc(OC)cc2C)n(C)n1 (configuration not stated) | 
4 | 0.15 | CCC(c1ccccc1)N(CC)c1nc(-c2ccc(Cl)cc2OC)n(C)n1 (configuration not stated) | 
5 | 0.44 | CCCCC(CC)N(CC1CC1)c1nc(-c2ccc(Cl)cc2OC)n(C)n1 (configuration not stated) | 
6 | 0.28 | CCCCC(CC)N(CCOC)c1nc(-c2ccc(Cl)cc2OC)n(C)n1 (configuration not stated) | 
7 | 0.91 | CCCN(c1nc(-c2ccc(Cl)cc2OC)n(C)n1)C(C(C)C)C(C)C | 
8 | 0.012 | CCCN(c1nc(-c2ccc(Cl)cc2OC)n(C)n1)C(CC)c1ccc(C(F)(F)F)cc1 (configuration not stated) | 
9 | 0.024 | CCCCC(c1ccc(F)cc1)N(CCC)c1nc(-c2ccc(OC)cc2OC)n(C)n1 (configuration not stated) | 
10 | 0.12 | CCCC(c1ccccc1)N(CCC)c1nc(-c2ccc(OC)cc2OC)n(C)n1 (configuration not stated) | 
11 | > 10 | CCCN(CCC)c1nc(-c2ccc(Cl)cc2OC)n(C)n1 | 
12 | 0.084 | CCCC(c1ccccc1)N(CCC)c1nc(-c2cc(OC)c(OC)cc2Cl)n(C)n1 (configuration not stated) | 
13 | 0.428 | CCCN(c1nc(-c2ccc(Cl)cc2OC)n(C)n1)[C@H](CC)c1ccc(C(F)(F)F)cc1 | 
14 | 0.046 | CCCC[C@H](c1ccc(F)cc1)N(CCC)c1nc(-c2ccc(Cl)cc2OC)n(C)n1 | 
15 | 0.38 | CCC[C@H](c1ccccc1)N(CCC)c1nc(-c2ccc(OC)cc2C)n(C)n1 | 
16 | 0.0057 | CCCC[C@@H](c1ccccc1)N(CCC)c1nc(-c2ccc(OC)cc2C)n(C)n1.Cl | IC50 [3]: 0.092 µM
17 | 0.0052 | CCCN(c1nc(-c2ccc(Cl)cc2OC)n(C)n1)[C@@H](CC)c1ccc(C(F)(F)F)cc1.Cl | IC50 [3]: 0.12 µM

Row | Ki [1] [µM] | SMILES | further results
18 | 0.009 | CCC[C@@H](c1ccccc1)N(CCC)c1nc(-c2ccc(OC)cc2C)n(C)n1.Cl | IC50 [3]: 0.12 µM
19 | 0.0027 | CCCC[C@@H](c1ccc(F)cc1)N(CCC)c1nc(-c2ccc(Cl)cc2OC)n(C)n1.Cl | IC50 [3]: 0.049 µM
20 | 0.35 | CCCC[C@H](c1ccccc1)N(CCC)c1nc(-c2ccc(OC)cc2C)n(C)n1 | 
21 | 0.004 | CCCC[C@@H](c1ccccc1)N(CCC)c1nc(-c2ccc(Cl)cc2OC)n(C)n1.Cl | IC50 [3]: 0.056 µM
22 |  | CCCN(c1nc(-c2ccc(OC)cc2C)n(C)n1)[C@@H](CC)c1ccc(C(F)(F)F)cc1.Cl | IC50 [3]: 0.27 µM
23 | 0.0063 | CCC[C@@H](c1ccccc1)N(CCC)c1nc(-c2ccc(Cl)cc2OC)n(C)n1.Cl | IC50 [3]: 0.091 µM
24 | 0.022 | CCC[C@@H](c1ccccc1)N(CCC)c1nc(-c2ccc(OC)cc2OC)n(C)n1.Cl | IC50 [3]: 0.24 µM
25 | 0.0163 | CCC[C@@H](c1ccccc1)N(CCC)c1nc(-c2cc(OC)c(OC)cc2Cl)n(C)n1.Cl | IC50 [3]: 0.24 µM
26 | > 10 | CCCN(c1nc(-c2ccc(Cl)cc2Cl)nn1C)C(C1CC1)C1CC1 | 
27 | 0.014 | CCCC(c1ccccc1)N(CCC)c1nc(-c2ccc(Cl)cc2OC)n(C)n1 (configuration not stated) | 
28 | 0.0073 | CCCCC(c1ccc(F)cc1)N(CCC)c1nc(-c2ccc(Cl)cc2OC)n(C)n1 (configuration not stated) | Ratio [4]: 20%; Cmax [5]: 290 ng/mL; half-life [6]: 3.3 h; AUC [7]: 1010 ng·h/mL; bioavailability [8]: 84%; Tmax [9]: 0.5 h; clearance [10]: 27.7 mL/min/kg; Vd [11]: 7.8 L/kg
29 | 0.046 | CCCCC(CC)N(CCC)c1nc(-c2ccc(Cl)cc2OC)n(C)n1 (configuration not stated) | 
30 | 0.69 | CCCN(c1nc(-c2ccc(Cl)cc2OC)n(C)n1)C(C)CC (configuration not stated) | 
31 | 0.0069 | CCCCC(c1ccccc1)N(CCC)c1nc(-c2ccc(OC)cc2C)n(C)n1 (configuration not stated) | 
32 | 3.4 | CCCN(CCC)c1nc(-c2ccc(Cl)cc2Cl)n(C)n1 | 
33 | 0.026 | CCCN(c1nc(-c2ccc(Cl)cc2OC)n(C)n1)C(CC)c1ccccc1 (configuration not stated) | 
34 | 0.002 | CCCN(CC1CC1)c1nc(C)nc(Nc2c(Cl)cc(Cl)cc2Cl)c1Cl | 
